Tests used:
Calf thymus DNA = assay: Binding affinity to calf thymus duplex-form DNA assessed as cleavage of pBR322 after 16 hrs by restriction endonuclease digestion assay in presence of BamHI; assay type: nucleic-acid assay; conditions: Bos taurus
Method in brief: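 pBR322 DNA (500 ng) preincubated with compound (5–30 μM) 16 h at 37 °C, then digested with BamHI (20 U) 1 h at 37 °C. Products run on 1% agarose in Tris–acetate EDTA, 80 V, 2 h. Read-out was ethidium bromide staining under UV, with an undigested and a fully digested control.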

A-375 [1] = assay: Cell cycle arrest in human A375 cells assessed as accumulation at G0 phase at 2 uM after 24 hrs using propidium iodide staining by flow cytometry; assay type: functional
Method in brief: (§1)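 A375 cells (5×10^5) grown 24 h, then exposed to compound 24 h (DMSO control). Trypsin–EDTA harvest, fixed in ice-cold 70% ethanol at 4 °C 30 min, RNase A 37 °C 30 min, propidium iodide staining. DNA content measured by flow cytometry on 20,000 events, gated as sub-G1/G0, G1, S and G2/M.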

A-375 [2] = assay: Cell cycle arrest in human A375 cells assessed as accumulation at G1 phase at 2 uM after 24 hrs using propidium iodide staining by flow cytometry; assay type: functional; method in brief: as §1
A-375 [3] = assay: Cell cycle arrest in human A375 cells assessed as accumulation at S phase at 2 uM after 24 hrs using propidium iodide staining by flow cytometry; assay type: functional; method in brief: as §1
A-375 [4] = assay: Cell cycle arrest in human A375 cells assessed as accumulation at G2/M phase at 2 uM after 24 hrs using propidium iodide staining by flow cytometry; assay type: functional; method in brief: as §1
A-375 [5] = assay: Cell cycle arrest in human A375 cells assessed as accumulation at G0/G1 phase at 2 uM after 24 hrs using propidium iodide staining by flow cytometry; assay type: functional; method in brief: as §1
A-375 [6] = assay: Cell cycle arrest in human A375 cells assessed as accumulation at G0 phase at 0.5 uM after 24 hrs using propidium iodide staining by flow cytometry; assay type: functional; method in brief: as §1
A-375 [7] = assay: Cell cycle arrest in human A375 cells assessed as accumulation at G1 phase at 0.5 uM after 24 hrs using propidium iodide staining by flow cytometry; assay type: functional; method in brief: as §1
A-375 [8] = assay: Cell cycle arrest in human A375 cells assessed as accumulation at S phase at 0.5 uM after 24 hrs using propidium iodide staining by flow cytometry; assay type: functional; method in brief: as §1
A-375 [9] = assay: Cell cycle arrest in human A375 cells assessed as accumulation at G2/M phase at 0.5 uM after 24 hrs using propidium iodide staining by flow cytometry; assay type: functional; method in brief: as §1
A-375 [10] = assay: Cell cycle arrest in human A375 cells assessed as accumulation at G0/G1 phase at 0.5 uM after 24 hrs using propidium iodide staining by flow cytometry; assay type: functional; method in brief: as §1
A-375 [11] = assay: Cell cycle arrest in human A375 cells assessed as accumulation at G0 phase at 1 uM after 24 hrs using propidium iodide staining by flow cytometry; assay type: functional; method in brief: as §1
A-375 [12] = assay: Cell cycle arrest in human A375 cells assessed as accumulation at G1 phase at 1 uM after 24 hrs using propidium iodide staining by flow cytometry; assay type: functional; method in brief: as §1
A-375 [13] = assay: Cell cycle arrest in human A375 cells assessed as accumulation at S phase at 1 uM after 24 hrs using propidium iodide staining by flow cytometry; assay type: functional; method in brief: as §1
A-375 [14] = assay: Cell cycle arrest in human A375 cells assessed as accumulation at G2/M phase at 1 uM after 24 hrs using propidium iodide staining by flow cytometry; assay type: functional; method in brief: as §1
A-375 [15] = assay: Cell cycle arrest in human A375 cells assessed as accumulation at G0/G1 phase at 1 uM after 24 hrs using propidium iodide staining by flow cytometry; assay type: functional; method in brief: as §1
A-375 [16] = assay: Cell cycle arrest in human A375 cells assessed as accumulation at sub-G0 phase at 0.5 uM after 24 hrs using propidium iodide staining by flow cytometry; assay type: functional; method in brief: as §1
A-375 [17] = assay: Cell cycle arrest in human A375 cells assessed as accumulation at sub-G0 phase at 1 uM after 24 hrs using propidium iodide staining by flow cytometry; assay type: functional; method in brief: as §1
A-375 [18] = assay: Cell cycle arrest in human A375 cells assessed as accumulation at sub-G0 phase at 2 uM after 24 hrs using propidium iodide staining by flow cytometry; assay type: functional; method in brief: as §1

What does the source list for `COc1cc2c(cc1O)N=C[C@@H]1CCCN1C2=O`?
Activity (Calf thymus DNA): Dose-dependent effect; Activity (A-375 [1]): 10.7%; Activity (A-375 [2]): 67.23%; Activity (A-375 [3]): 13.54%; Activity (A-375 [4]): 8.53%; Activity (A-375 [5]): 77.93%; Activity (A-375 [6]): 3.73%; Activity (A-375 [7]): 79.42%; Activity (A-375 [8]): 79.42%; Activity (A-375 [9]): 6.45%; Activity (A-375 [10]): 83.15%; Activity (A-375 [11]): 14.41%; Activity (A-375 [12]): 74.22%; Activity (A-375 [13]): 5.03%; Activity (A-375 [14]): 6.34%; Activity (A-375 [15]): 88.63%; Activity (A-375 [16]): 2.23%; Activity (A-375 [17]): 14.41%; Activity (A-375 [18]): 26.75%

Reference: ChEMBL document CHEMBL1177643, “Synthesis, DNA-binding ability and anticancer activity of benzothiazole/benzoxazole-pyrrolo[2,1-c][1,4]benzodiazepine conjugates” (Bioorg Med Chem, 2010)
